Results as given in ChEMBL document CHEMBL5104104, “Inhibition of N-type calcium ion channels by tricyclic antidepressants - experimental and theoretical justification for their use for neuropathic pain” (RSC Med Chem, 2022).

molecular target: Voltage-dependent N-type calcium channel subunit alpha-1B (Homo sapiens, UniProt Q00975); test: Inhibition of endogenous human CaV2.2 in human SH-SY5Y cells in presence of nifedipine by Calcium 4 dye based calcium influx fluorescence-imaging assay; format: cell-based
Summary of the method: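 SH-SY5Y neuroblastoma cells with endogenous Cav2.2, seeded 48 h before assay and loaded with Calcium 4 dye in HEPES buffer pH 7.4 with 0.1% BSA and 10 µM nifedipine (30 min, 37 °C). Compound preincubated 300 s. Channels then opened with 90 mM KCl plus 5 mM CaCl2, fluorescence read 300 s more. 3-fold serial dilutions from 100 µM (1% DMSO). IC50 from concentration–response curves, mean ± SEM, n = 3–5.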

Voltage-dependent N-type calcium channel subunit alpha-1B, sequence (Q00975 whole entry): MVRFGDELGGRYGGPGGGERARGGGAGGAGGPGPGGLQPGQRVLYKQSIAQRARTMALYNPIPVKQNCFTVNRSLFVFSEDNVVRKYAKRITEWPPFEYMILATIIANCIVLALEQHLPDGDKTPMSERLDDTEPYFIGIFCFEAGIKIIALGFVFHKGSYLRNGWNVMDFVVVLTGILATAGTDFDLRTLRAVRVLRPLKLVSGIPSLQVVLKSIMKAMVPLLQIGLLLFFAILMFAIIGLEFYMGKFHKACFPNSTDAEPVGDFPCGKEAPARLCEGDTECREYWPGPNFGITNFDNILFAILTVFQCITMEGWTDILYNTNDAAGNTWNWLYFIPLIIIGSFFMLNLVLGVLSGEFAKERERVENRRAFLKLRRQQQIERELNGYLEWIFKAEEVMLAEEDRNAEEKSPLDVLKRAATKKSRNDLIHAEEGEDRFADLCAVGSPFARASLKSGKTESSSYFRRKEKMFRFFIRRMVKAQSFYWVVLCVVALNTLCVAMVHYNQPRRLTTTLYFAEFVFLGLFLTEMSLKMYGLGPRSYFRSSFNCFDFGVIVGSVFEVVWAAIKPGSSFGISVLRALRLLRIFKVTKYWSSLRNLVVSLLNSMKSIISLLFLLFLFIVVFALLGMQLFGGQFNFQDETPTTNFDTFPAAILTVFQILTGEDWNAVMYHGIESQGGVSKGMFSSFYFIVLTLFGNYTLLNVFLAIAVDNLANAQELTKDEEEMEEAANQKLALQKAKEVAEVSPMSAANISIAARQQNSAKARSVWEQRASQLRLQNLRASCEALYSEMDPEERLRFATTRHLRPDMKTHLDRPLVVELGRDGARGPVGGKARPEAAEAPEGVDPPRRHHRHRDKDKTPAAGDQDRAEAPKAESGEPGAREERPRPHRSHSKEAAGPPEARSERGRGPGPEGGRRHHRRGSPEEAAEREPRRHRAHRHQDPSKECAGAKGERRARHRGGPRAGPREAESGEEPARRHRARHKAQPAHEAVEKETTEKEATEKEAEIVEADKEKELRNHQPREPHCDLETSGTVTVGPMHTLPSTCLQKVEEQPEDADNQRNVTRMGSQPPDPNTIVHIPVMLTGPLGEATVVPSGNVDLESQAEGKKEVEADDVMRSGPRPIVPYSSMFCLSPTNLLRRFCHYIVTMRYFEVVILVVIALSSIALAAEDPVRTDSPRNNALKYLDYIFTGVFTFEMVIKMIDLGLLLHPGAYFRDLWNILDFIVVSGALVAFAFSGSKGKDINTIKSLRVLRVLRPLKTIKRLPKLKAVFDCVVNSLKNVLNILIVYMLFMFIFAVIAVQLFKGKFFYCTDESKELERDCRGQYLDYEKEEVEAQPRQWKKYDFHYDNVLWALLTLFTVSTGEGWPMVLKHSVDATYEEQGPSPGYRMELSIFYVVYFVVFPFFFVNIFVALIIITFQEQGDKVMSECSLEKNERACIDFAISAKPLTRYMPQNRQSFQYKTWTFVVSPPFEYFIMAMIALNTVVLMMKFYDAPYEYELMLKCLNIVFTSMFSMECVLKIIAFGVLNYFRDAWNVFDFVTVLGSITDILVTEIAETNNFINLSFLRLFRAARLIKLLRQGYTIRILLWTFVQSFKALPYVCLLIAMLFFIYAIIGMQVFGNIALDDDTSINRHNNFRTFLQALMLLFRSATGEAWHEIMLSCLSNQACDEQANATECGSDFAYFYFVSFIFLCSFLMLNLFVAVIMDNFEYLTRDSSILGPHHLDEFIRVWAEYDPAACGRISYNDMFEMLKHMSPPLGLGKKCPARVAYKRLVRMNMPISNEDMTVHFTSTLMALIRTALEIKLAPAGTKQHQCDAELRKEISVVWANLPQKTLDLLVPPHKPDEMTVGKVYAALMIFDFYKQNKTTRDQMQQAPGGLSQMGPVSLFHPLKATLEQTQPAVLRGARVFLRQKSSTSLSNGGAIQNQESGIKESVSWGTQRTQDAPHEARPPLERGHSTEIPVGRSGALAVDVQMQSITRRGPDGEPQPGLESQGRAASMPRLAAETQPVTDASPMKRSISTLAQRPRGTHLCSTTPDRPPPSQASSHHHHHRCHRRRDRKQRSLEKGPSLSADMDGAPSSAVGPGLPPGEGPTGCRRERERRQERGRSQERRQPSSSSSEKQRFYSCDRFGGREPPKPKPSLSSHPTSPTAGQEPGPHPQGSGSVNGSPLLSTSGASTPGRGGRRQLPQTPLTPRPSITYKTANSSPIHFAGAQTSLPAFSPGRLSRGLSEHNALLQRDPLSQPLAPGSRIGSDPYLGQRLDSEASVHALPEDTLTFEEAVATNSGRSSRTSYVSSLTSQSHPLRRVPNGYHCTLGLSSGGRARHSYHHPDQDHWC

`CN(C)CCC=C1c2ccccc2CCc2ccccc21` [AMITRIPTYLINE] and `CNCCC=C1c2ccccc2CCc2ccccc21` [NORTRIPTYLINE] are within 1.5-fold of each other in IC50: 12 µM for the first, 10 µM for the second.

First: Clc1ccc2c(c1)C(N1CCNCC1)=Nc1ccccc1O2 [AMOXAPINE]
Second: CN(C)CCCN1c2ccccc2CCc2ccc(Cl)cc21 [CLOMIPRAMINE]
The IC50 of the first is 3-fold higher: 27 µM for the first, 9 µM for the second.

Going from `CN(C)CCC=C1c2ccccc2C=Cc2ccccc21` [CYCLOBENZAPRINE] to `CN(C)CC/C=C1\c2ccccc2COc2ccccc21` [E-DOXEPIN], the IC50 rises from 10 µM to 18 µM (1.8-fold).

First: CNCCCN1c2ccccc2CCc2ccccc21 [DESIPRAMINE]
Second: CN(C)CCCN1c2ccccc2CCc2ccccc21 [IMIPRAMINE]
The IC50 of the first is 2-fold lower: 11 µM for the first, 22 µM for the second.

`CNCCCC12CCC(c3ccccc31)c1ccccc12` [MAPROTILINE] and `CNCCCC1c2ccccc2C=Cc2ccccc21` [PROTRIPTYLINE] are within 1.5-fold of each other in IC50: 10 µM for the first, 14 µM for the second.

First: OCCN1CCN(CCCN2c3ccccc3C=Cc3ccccc32)CC1 [OPIPRAMOL]
Second: CC(CN(C)C)CN1c2ccccc2CCc2ccccc21 (stereo not drawn) [TRIMIPRAMINE]
The IC50 of the first is 2.2-fold higher: 24 µM for the first, 11 µM for the second. The second is the more potent here.

`CC(CN1c2ccccc2Sc2ccccc21)N(C)C` (stereo not drawn) [PROMETHAZINE] was tested, and the IC50 was 18 µM.
